Consider four molecules from article PMC7936662 (Thrombosis research, 2020).

One data set relates to thrombin generation. The experiment in a line: Thrombin generation assay. It counts as biochemical. As to conditions: 70% human platelet-poor plasma, mean ± SD; for Cmax: read-out: Tmax EC2x (concentration of inhibitor required to double the time at which Cmax occurs).
Data set [1] relates to male SD rats. The experiment in a line: Arteriovenous shunt. It counts as in vivo. As to conditions: rat, 3 mg/kg infusion.
Data set [2] relates to male SD rats. The experiment in a line: Inferior vena cava. It counts as in vivo. As to conditions: rat.
For data set [3], the system named is male CD-1 mice. The experiment in a line: Mouse iron-chloride-induced arterial thrombosis model. Type of data set: in vivo.
The test system of data set [4] is male SD rats. As to conditions: rat, cited from earlier work.
Data set [5] relates to male SD rats. As to conditions: rat, cited from earlier work. The source holds these as a separate data set.
For data set [6], the system named is male CD-1 mice. The data set is described as follows: Thrombin-induced thromboembolism mouse model. Type of data set: in vivo. As to conditions: 4.5 mg/kg IV, 30 min observation, human α-thrombin 1.75 U/g. In a few lines:
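Mice anaesthetised with 1:1 ketamine:xylazine. Test compound given by tail-vein injection; 30 s later human α-thrombin in PBS (1.75 U/g body weight) or PBS alone injected slowly. Mortality observed for 30 min; animals alive at 30 min scored as survivors and euthanised by cervical dislocation. Results expressed as percent survival; n = 12 per treatment group.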

Data set [7] deals with male SD rats. The experiment in a line: Platelet status in AV shunt model. It counts as in vivo. As to conditions: rat, vehicle approximately 20%.
Data set [8] has as its system thrombin-mediated platelet activation. The experiment in a line: In vitro platelet activation in whole blood. As to conditions: read-out: EC50 inhibition of platelet activation, Mouse blood—Thrombin; 20% whole blood; mean ± SD. Type of data set: cell-based.
The test system is the same in data set [9]. The data set is described as follows: In vitro platelet activation in whole blood. Type of data set: cell-based. As to conditions: read-out: EC50 inhibition of platelet activation, Rat blood—Thrombin; 20% whole blood; mean ± SD.
Data set [10] shares this test system. The data set is described as follows: In vitro platelet activation in whole blood. It counts as cell-based, human. As to conditions: mean ± SD.
Data set [11] deals with TF-mediated platelet activation. The experiment in a line: In vitro platelet activation in whole blood. It counts as cell-based, human. As to conditions: mean ± SD.

Where two headings read alike, the source gives them in different places.

As a reminder, the EC50 is the concentration giving half of the maximal effect.

Regarding `COc1ccc(-n2nc(C(N)=O)c3c2C(=O)N(c2ccc(N4CCCCC4=O)cc2)CC3)cc1` [Apixaban, apixaban], the values for the EC50 in the data set with thrombin generation (read-out: Cmax EC50) and in the data set on thrombin generation (read-out: ETP EC50) were 0.1 ± 0.1 µM and 0.47 ± 0.01 µM, respectively. Further, in the data set with thrombin generation, the Cmax came out at 0.07 ± 0.04 µM. Also, the “inhibition of thrombus formation” value in the data set with male SD rats [1] is “about 90%”; with male SD rats [2] (3 mg/kg/infusion), 90%. The same molecule came in with an occlusion time in the data set on male CD-1 mice [3] (6 mg/kg infusion) greater than 30 min. For the same molecule, the “inhibition of thrombus formation, literature value” in the data set on male SD rats [4] (3 mg/kg/infusion) is given as ~ 80%. Moreover, the “inhibition of thrombus formation, literature” value in the data set on male SD rats [5] (ref 47 (Shumacher et al. 2010)) is on record as “about 60%”.
`CC1CNc2c(cccc2S(=O)(=O)N[C@@H](CCCNC(=N)N)C(=O)N2CC[C@@H](C)C[C@@H]2C(=O)O)C1` (some centres unmarked) [Argatroban, argatroban]: the concentration for a half-maximal effect (EC50) is 0.35 ± 0.14 µM with thrombin generation (read-out: Cmax EC50) and 0.36 ± 0.162 µM in the data set on thrombin generation (read-out: ETP EC50). Also, the Cmax with thrombin generation amounted to 0.454 ± 0.24 µM. The “treated mice in which mortality was prevented” value with male CD-1 mice [6] is recorded as 91%. In the data set on male CD-1 mice [3] (4 mg/kg), this molecule returned an occlusion time greater than 30 min. Besides, the “activated platelets (average over time points)” value in the data set on male SD rats [7] (2 mg/kg IV) is on record as less than 10%.
For the molecule `[H]/N=C(/N)c1ccc(NCc2nc3cc(C(=O)N(CCC(=O)O)c4ccccn4)ccc3n2C)cc1` [Dabigatran, dabigatran], the concentration for a half-maximal effect (EC50) in data set [8] amounted to 0.021 ± 0.01 µM; in [9] it was 0.027 ± 0.01 µM; in data set [10] (read-out: EC50 inhibition of platelet activation, Human blood (76%)—Thrombin, 76% whole blood) it was 0.014 ± 0.001 µM; in [10] (read-out: EC50 inhibition of platelet activation, Human blood—Thrombin, 20% whole blood), 0.035 ± 0.01 µM; in data set [11] (read-out: EC50 inhibition of platelet activation, Human blood (76%)—TF, 76% whole blood), 0.029 ± 0.003 µM; in [11] (read-out: EC50 inhibition of platelet activation, Human blood—TF, 20% whole blood), 0.023 ± 0.006 µM. Also, the EC50 stood at 0.45 ± 0.45 µM in the data set with thrombin generation (read-out: Cmax EC50) and 0.31 ± 0.24 µM in the data set with thrombin generation (read-out: ETP EC50). Moreover, the Cmax in the data set with thrombin generation was 0.24 ± 0.24 µM. The same molecule gave an ED50 thrombus formation in the data set with male SD rats [2] (IV administration) of 0.01 mg/kg. The same molecule had an occlusion time with male CD-1 mice [3] (0.2 mg/kg) greater than 30 min. In addition, in the data set on male SD rats [7] (0.1 mg/kg IV), the “activated platelets (average over time points)” value is listed as less than 10%. Also, the “EC50 in AV shunt model, literature” value in the data set on male SD rats [4] is ~ 0.04 mg/kg. The “ED50, value published by the manufacturer” value in the data set with male SD rats [5] (IV) is 0.033 mg/kg.
On to `O=C(NC[C@H]1CN(c2ccc(N3CCOCC3=O)cc2)C(=O)O1)c1ccc(Cl)s1` [Rivaroxaban, rivaroxaban], for which the concentration giving a half-maximal response (EC50) in the data set with thrombin generation (read-out: Cmax EC50) was determined as 0.1 ± 0.1 µM; in the data set with thrombin generation (read-out: ETP EC50) it was 0.31 ± 0.14 µM. Also, the Cmax in the data set with thrombin generation was 0.1 ± 0.03 µM. The “EC50 in AV shunt model, literature value” in the data set on male SD rats [4] is recorded as 0.3 mg/kg.
